For assay [1], the system named is Human immunodeficiency virus 1. The assay is described as follows: Antiviral activity against azidothymidine-resistant HIV1 SF2 infected in human MT2 cells assessed as inhibition of viral p24 antigen production after 4 days by ELISA. Type of assay: functional, organism-based. The settings on record: Human immunodeficiency virus 1, MT2, 96 h. An outline of the steps: (§1)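 MT-2 cells (1 × 10^4) were infected at 100 TCID50 (0.01 MOI) in RPMI 1640 with 10% FBS, with or without graded inhibitor concentrations, overnight. Medium was then replaced with fresh inhibitor-containing medium. On day 4, supernatant was mixed 1:1 with 5% Triton X-100 and p24 was measured by ELISA. IC50 is the concentration giving 50% reduction in p24.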
(An ELISA detects its analyte on a solid surface through an enzyme-linked reagent.)

The subject of assay [2] is Human immunodeficiency virus 1. The assay is described as follows: Antiviral activity against primary HIV1 isolate 94UG103 infected in human PBMC assessed as inhibition of viral p24 antigen production after 7 days by ELISA. The settings on record: Human immunodeficiency virus 1, isolate 94UG103, 168 h.
Assay [3] deals with Human immunodeficiency virus 1. The assay is described as follows: Antiviral activity against HIV1 RF infected in human MT2 cells assessed as inhibition of viral p24 antigen production after 4 days by ELISA. The settings on record: Human immunodeficiency virus 1, RF, MT2, 96 h. Type of assay: functional, organism-based. An outline of the steps: as §1
The test system of assay [4] is Human immunodeficiency virus 1. The assay is described as follows: Antiviral activity against primary HIV1 isolate 92US657 infected in human PBMC assessed as inhibition of viral p24 antigen production after 7 days by ELISA. The note with it: Human immunodeficiency virus 1, isolate 92US657, 168 h.
The test system of assay [5] is Human immunodeficiency virus 1. The assay is described as follows: Antiviral activity against primary HIV1 isolate 92UG024 infected in human PBMC assessed as inhibition of viral p24 antigen production after 7 days by ELISA. The settings on record: Human immunodeficiency virus 1, isolate 92UG024, 168 h.
The test system of assay [6] is Human immunodeficiency virus 1. The assay is described as follows: Antiviral activity against primary HIV1 isolate RU570 infected in human PBMC assessed as inhibition of viral p24 antigen production after 7 days by ELISA. The note with it: Human immunodeficiency virus 1, isolate RU570, 168 h.
The test system of assay [7] is Human immunodeficiency virus 1. The assay is described as follows: Antiviral activity against primary HIV1 isolate 93BR020 infected in human PBMC assessed as inhibition of viral p24 antigen production after 7 days by ELISA. The settings on record: Human immunodeficiency virus 1, isolate 93BR020, 168 h.
The subject of assay [8] is Human immunodeficiency virus 1. The assay is described as follows: Antiviral activity against HIV1 BaL infected in human PBMC assessed as inhibition of viral p24 antigen production after 4 days by ELISA. It is filed as functional, organism-based. The settings on record: Human immunodeficiency virus 1, BaL, 96 h.
In assay [9] the test system is Human immunodeficiency virus 1. The assay is described as follows: Antiviral activity against protease-resistant HIV1 RF/L-323-12-3 infected in human MT2 cells assessed as inhibition of viral p24 antigen production after 4 days by ELISA. Type of assay: functional, organism-based. The note with it: Human immunodeficiency virus 1, RF/L-323-12-3, MT2, 96 h. An outline of the steps:
as §1

In assay [10] the test system is Human immunodeficiency virus 1. The assay is described as follows: Antiviral activity against HIV1 SF2 infected in human MT2 cells assessed as inhibition of viral p24 antigen production after 4 days by ELISA. It is filed as functional, organism-based. The settings on record: Human immunodeficiency virus 1, SF2, MT2, 96 h. The essentials: as §1
Assay [11] has as its system Human immunodeficiency virus 1. The assay is described as follows: Antiviral activity against HIV1 MN infected in human MT2 cells assessed as inhibition of viral p24 antigen production after 4 days by ELISA. It is filed as functional, organism-based. The note with it: Human immunodeficiency virus 1, MN, MT2, 96 h. The essentials: as §1
Assay [12] deals with Human immunodeficiency virus 1. The assay is described as follows: Antiviral activity against HIV1 3B infected in human MT2 cells assessed as inhibition of viral p24 antigen production at 5 uM after 4 days by ELISA. It is filed as functional, organism-based.
For assay [13], the target named is Structural capsid protein (Human immunodeficiency virus 1) (UniProt Q76129). The assay is described as follows: Binding affinity to HIV1 capsid protein assessed as decrease in formation of mature-like particles after 30 mins by electron microscopy. The essentials:
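Purified CA at 50 μM in Na2HPO4 buffer pH 8.0, without RNA, was incubated with inhibitor at 0.5 to 5 molar equivalents for 30 min at 4 °C. It was then dialysed overnight at 4 °C in the same buffer plus 100 mM NaCl. Samples were spotted on poly-L-lysine-treated grids, negatively stained with uranyl acetate and imaged by EM at 80 kV for tube-shaped particles.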

Assay [14] concerns Human immunodeficiency virus 1. The assay is described as follows: Antiviral activity against primary HIV1 isolate 93IN101 infected in human PBMC assessed as inhibition of viral p24 antigen production after 7 days by ELISA. The settings on record: Human immunodeficiency virus 1, isolate 93IN101, 168 h.
In assay [15] the test system is Human immunodeficiency virus 1. The assay is described as follows: Antiviral activity against primary HIV1 isolate BCF02 infected in human PBMC assessed as inhibition of viral p24 antigen production after 7 days by ELISA. The settings on record: Human immunodeficiency virus 1, isolate BCF02, 168 h.
For assay [16], the system named is Human immunodeficiency virus 1. The assay is described as follows: Antiviral activity against HIV1 3B infected in human MT2 cells assessed as inhibition of viral p24 antigen production after 4 days by ELISA. The note with it: Human immunodeficiency virus 1, 3B, MT2, 96 h. Type of assay: functional, organism-based. The essentials: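 MT-2 cells (1 × 10^4) infected with HIV-1 IIIB at 100 TCID50 (0.01 MOI) in RPMI 1640/10% FBS with graded inhibitor concentrations overnight; medium then replaced with fresh medium containing freshly prepared compound. On day 4 supernatant mixed 1:1 with 5% Triton X-100 and p24 measured by ELISA; IC50 = concentration giving 50% reduction in p24 production. Mean ± SD.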

The test system of assay [17] is Human immunodeficiency virus 1. The assay is described as follows: Antiviral activity against HIV1 89.6 infected in human PBMC assessed as inhibition of viral p24 antigen production after 4 days by ELISA. Type of assay: functional, organism-based. The note with it: Human immunodeficiency virus 1, 89.6, 96 h.
Assay [18] is described as follows: Selectivity index, ratio of CC50 for human MT2 cells to IC50 for HIV1 3B infected in human MT2 cells. It is filed as functional. An outline of the steps:
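IC50: MT-2 cells infected with HIV-1 IIIB (100 TCID50, 0.01 MOI) overnight with graded compound, then medium refreshed with compound; day-4 p24 measured by ELISA. […] Ratio is CC50/IC50.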

Structures are written as SMILES. Activity calls are given as the source filed them. No cut-off for these calls is given here.

Chain of Structural capsid protein (Human immunodeficiency virus 1) (Q76129 as listed by the source): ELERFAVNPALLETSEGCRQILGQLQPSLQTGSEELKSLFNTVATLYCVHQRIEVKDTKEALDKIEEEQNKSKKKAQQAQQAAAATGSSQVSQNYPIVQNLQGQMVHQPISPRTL

What is called IC50 is the concentration that gives 50% inhibition. Take `Cc1ccc2[nH]c(=O)c(CN(Cc3ccco3)C(=O)c3ccc(Cl)cc3)cc2c1`: the IC50 in [1] stood at 5770 nM; in assay [2], 3930 nM; in [3], 1640 nM; in [4], 5460 nM; in assay [5], 2570 nM; in assay [6], 2840 nM. The 50% inhibitory concentration (IC50) in [7] turned out to be 4180 nM; in assay [8], 4220 nM; in assay [9], 1180 nM; in assay [10], 2430 nM; in assay [11], 2880 nM; in assay [14], 2700 nM. For the same compound, the 50% inhibitory concentration (IC50) in assay [15] came out at 6070 nM; in assay [16], 1060 nM; in assay [17] it was 6170 nM. The inhibition entry in assay [12] is “Active”. Moreover, the inhibition entry in assay [13] is “Dose-dependent effect”. Moreover, the “Selectivity Index” value in [18] is more than 60.

The values above are taken from ChEMBL document CHEMBL1641440, “Virtual screening based identification of novel small-molecule inhibitors targeted to the HIV-1 capsid” (Bioorg Med Chem, 2011).
